p97 ATPase inh: human p97 ATPase inhibition. 0.42% of 220,000 active. recombinant p97 ATPase, Kinase-Glo ATP luminescence, 3 h. AID 1481. inhibition, % at 8 µM. P55072; in the data active = inhibition above about 15%;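 also: 0% = DMSO vehicle and 100% = wells lacking enzyme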
G6PDH counter: counter-screen for G6PDH assay hits: L. mesenteroides G6PDH inhibition. inhibition, % at 5 µM. Purified L. mesenteroides G6PDH, diaphorase/resazurin coupled fluorescence, 45 min. 0.12% of 200,000 active. AID 1020; in the data active = inhibition above about 50%
DTT redox prof: compounds producing H2O2 with reducing agent – biochemical, NIH compound library profiling, artefact control for MLSCN library redox annotation, primary screen | DTT-dependent redox cycling H2O2, phenol red/HRP absorbance; 100% = 100 µM peroxide control, 0% = buffer | activation, % at 10 µM | 0.03% of 200,000 active | AID 878;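 active = activation of at least 50% relative to the plate's high and low controls in the primary single-dose screen; inactive = activation below 50%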;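 also: compound incubated with DTT at 0.8 mM final as the reducing agent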
PMI act satM6P: PMI (human) activation, high substrate | P34949 | coupled PMI enzyme assay, resazurin fluorescence, 20 min; hits give high values; 1 = untreated enzyme, 0 = substrate-free blank | activation factor at 20 µM | 0.34% of 190,000 active | AID 1216;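 active = activation factor of 2 or more at 20 µM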
Target sequence (P34949 whole entry, looked up): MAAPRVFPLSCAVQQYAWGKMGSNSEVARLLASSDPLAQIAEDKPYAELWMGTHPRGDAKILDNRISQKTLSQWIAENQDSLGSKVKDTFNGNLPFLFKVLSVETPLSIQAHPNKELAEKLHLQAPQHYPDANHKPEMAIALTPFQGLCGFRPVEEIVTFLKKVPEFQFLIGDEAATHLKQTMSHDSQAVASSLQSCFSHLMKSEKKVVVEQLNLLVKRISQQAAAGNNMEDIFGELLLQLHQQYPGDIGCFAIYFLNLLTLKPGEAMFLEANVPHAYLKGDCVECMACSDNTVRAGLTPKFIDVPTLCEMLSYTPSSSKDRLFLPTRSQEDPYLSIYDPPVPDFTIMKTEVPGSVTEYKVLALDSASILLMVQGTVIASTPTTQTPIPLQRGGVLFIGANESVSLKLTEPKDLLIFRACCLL
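Material: human phosphomannose isomerase with PGI, G6PDH, diaphorase coupling enzymes; amount: PMI at 15 ng/mL final; also added: Mannose-6-phosphate 1.0 mM (near-saturating) plus 0.22 mM NADP+; incubation: enzyme reaction with compound 20 min at room temperature; signal: resorufin fluorescence (Ex 544/Em 590 nm) from resazurin via diaphorase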
PMI activator: phosphomannose isomerase (human) activation; AID 1214; purified human PMI, coupled resazurin fluorescence, 20 min; hits give high values; 1 = vehicle control, 0 substrate-free wells; 0.005% of 190,000 active; activation factor at 20 µM;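 active = activation factor of 2 or more at 20 µM, relative to plate controls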
Tb hexokinase: blocks Trypanosoma brucei hexokinase 1 activity. inhibition, % at 10 µM. AID 1430. recombinant TbHK1, G6PDH-coupled NADH A340. 0.11% of 220,000 active;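 active = inhibition of 50% or more in the single-dose primary screen; inactive = inhibition below 50%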
Active calls of the source: *. Shown are actives, neighbours in structure and some others; about 0.91% of the full set was active somewhere.

`Cc1ccc(/C=C2\SC(=S)N(/N=C/c3cc([N+](=O)[O-])ccc3O)C2=O)o1` gave p97 ATPase inh 21*, G6PDH counter 12, DTT redox prof 0, PMI act satM6P 1.6, PMI activator 1.3 and Tb hexokinase 44.
`CCC(CC)c1nn2c(N)c(/C=C3\C=Nc4ccccc43)c(=O)nc2s1` gave p97 ATPase inh 1 and Tb hexokinase -12.
For COc1ccccc1NC(=O)N1CCN(Cc2ccc3c(c2)OCO3)CC1 the results were p97 ATPase inh 3 and Tb hexokinase -9.
For c1cc2c3c(cccc3c1)C(N1CCCCC1)=N2 the results were p97 ATPase inh 2, G6PDH counter 52*, DTT redox prof 0, PMI act satM6P 0.4, PMI activator 0.7 and Tb hexokinase -10.
For Cc1[nH]c(=S)c(C#N)c2c1CCCC2 the results were p97 ATPase inh 3, G6PDH counter -9, DTT redox prof 0, PMI act satM6P 2*, PMI activator 1.7 and Tb hexokinase -7.
CCSc1nc(CC)c2c(c1C#N)CCCC2 was read as p97 ATPase inh 3, G6PDH counter 3, DTT redox prof 0, PMI act satM6P 0.9, PMI activator 0.9 and Tb hexokinase -1.
Screening Cc1ccc2nc(N3C(=O)C(O)=C(C(=O)c4cc5ccccc5o4)C3c3cccs3)sc2c1 (stereo not given) returned p97 ATPase inh 6, G6PDH counter 8, DTT redox prof 2, PMI act satM6P 2*, PMI activator 1.4 and Tb hexokinase -3.
`CCOC(=O)COn1c(-c2cccc(Cl)c2)nc2ccc([N+](=O)[O-])cc21` gave p97 ATPase inh 3, G6PDH counter 2, DTT redox prof 4, PMI act satM6P 2.1*, PMI activator 1.4 and Tb hexokinase -17.
Screening Cc1ccc(-c2cc3c(nn2)-c2ccccc2C3=O)cc1 returned p97 ATPase inh -36 and Tb hexokinase -12.
`Cc1c(CN(C)C)c2c(n1Cc1ccccc1)C(=O)c1ccccc1-2` gave p97 ATPase inh -2, G6PDH counter -2, DTT redox prof 2, PMI act satM6P 0.9, PMI activator 0.9 and Tb hexokinase 2.
`COc1cc2[nH]c(=S)nc(NC3CCCC3)c2cc1OC` gave p97 ATPase inh 5, G6PDH counter -1, DTT redox prof 0, PMI act satM6P 2.5*, PMI activator 1.8 and Tb hexokinase -17.
N#Cc1ccccc1NC(=O)C1SC(=Nc2ccccc2)C(C(=O)Nc2ccc(Cl)cc2)=C1N (stereo not given) was read as p97 ATPase inh 9, G6PDH counter 3, DTT redox prof 0, PMI act satM6P 2.3*, PMI activator 1.8 and Tb hexokinase -8.
CC(=O)C1=C(C)OC(N)=C(C#N)C1c1cccc2ccccc12 (stereo not given) was read as p97 ATPase inh 15* and Tb hexokinase -14.
For O=C(O)/C=C/C(=O)Nc1ccc(N2CCOCC2)nc1N1CCOCC1 the results were p97 ATPase inh 0 and Tb hexokinase 27.
Screening CCOC(=O)C1=C2NC(=O)c3ccccc3N2C(=O)C1 returned p97 ATPase inh 3, G6PDH counter 5, DTT redox prof 0, PMI act satM6P 2*, PMI activator 1.6 and Tb hexokinase 0.
COCCNC(=O)CCC(=O)NNc1nc2ccccc2c2nc(-c3ccccc3)nn12 was read as p97 ATPase inh 5, G6PDH counter 2, DTT redox prof 0, PMI act satM6P 1.1, PMI activator 1 and Tb hexokinase -7.
For O=C(CCSc1nnc(-c2ccco2)o1)Nc1ccc(F)cc1 the results were p97 ATPase inh 4, G6PDH counter 4, DTT redox prof 0, PMI act satM6P 1.1, PMI activator 1.1 and Tb hexokinase 2.
Cc1ccc(-c2cc(-c3n[nH]c(=S)o3)c3ccccc3n2)cc1 was read as p97 ATPase inh 1, G6PDH counter 10, DTT redox prof 0, PMI act satM6P 2.2*, PMI activator 1.5 and Tb hexokinase 19.
`O=C(C1=C[C@@H]2[C@H]3C(=O)N(c4cccc(Cl)c4)C(=O)[C@H]3[C@@H](C(=O)c3ccc(Cl)cc3)N2C=C1)c1ccccc1` gave p97 ATPase inh 5, G6PDH counter 4, DTT redox prof 0, PMI act satM6P 2.2*, PMI activator 1.5 and Tb hexokinase -3.
For Fc1ccc(N/N=C/c2ccc(N3CCOCC3)cc2)c(F)c1 the results were p97 ATPase inh -5, G6PDH counter -10, DTT redox prof -2, PMI act satM6P 2.2*, PMI activator 1.7 and Tb hexokinase -12.
For COc1ccc(CCNC(=O)Nc2ccccc2[N+](=O)[O-])cc1 the results were p97 ATPase inh 0, G6PDH counter 4, DTT redox prof 0, PMI act satM6P 1.1, PMI activator 1 and Tb hexokinase -6.
`COc1ccc(OC)c(-c2c3cc(O)c(=O)cc-3oc3cc(O)c(O)cc23)c1` gave p97 ATPase inh 22*, G6PDH counter 32, DTT redox prof 2, PMI act satM6P 0.4, PMI activator 0.4 and Tb hexokinase 23.
For COc1ccc(OC)c(S(=O)(=O)Nc2ccc3c(c2)C(=O)OC3)c1 the results were p97 ATPase inh 5 and Tb hexokinase -8.
`CCCCC(=O)Nc1ccc(NC(=S)NC(=O)CC)cc1OC` gave p97 ATPase inh 3, G6PDH counter 0, DTT redox prof 0, PMI act satM6P 1, PMI activator 0.9 and Tb hexokinase -8.
CCOC(=O)N1CCN(S(=O)(=O)c2cc(C)c(C)cc2C)CC1 was read as p97 ATPase inh 1, G6PDH counter -3, DTT redox prof 2, PMI act satM6P 1, PMI activator 1 and Tb hexokinase -9.
Screening OCCCNC(=S)Nc1ccc2nc(-c3ccccn3)c(-c3ccccn3)nc2c1 returned p97 ATPase inh 5, G6PDH counter 52*, DTT redox prof 3, PMI act satM6P 0.9, PMI activator 0.4 and Tb hexokinase -20.
For CC(=O)Oc1ccc(C(=O)Cc2ccccn2)c(O)c1 the results were p97 ATPase inh 2, G6PDH counter 14, DTT redox prof 0, PMI act satM6P 1, PMI activator 0.8 and Tb hexokinase -28.
`Cn1c(=O)c2cn3c(c2n(C)c1=O)C(c1ccccc1)CC(c1ccccc1)=N3` (stereo not given) gave p97 ATPase inh 6, G6PDH counter -16, DTT redox prof -4, PMI act satM6P 2*, PMI activator 1.5 and Tb hexokinase -6.
